{"source": "ChEMBL document CHEMBL3271970", "about": "“Radiopharmaceuticals. 16. Halogenated dopamine analogs. Synthesis and radiolabeling of 6-iododopamine and tissue distribution studies in animals” (J Med Chem, 1976)", "key": {"[1]": {"tested_on": "Liver", "assay": "Biodistribution in liver of mongrel dog assessed per organ at 1.29 x 10^-6 mol, iv measured after 2 hrs", "type": "ADME, organism-based, Canis lupus familiaris", "details": "in vivo", "outline": "(§1)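 Radioiodinated ([123I] or [131I]) 6-iododopamine in water or saline, used within 30 min of preparation. Given iv at 1.29 × 10^-6 mol/dog; one dog per time point, killed at 2 or 24 h. Large organs counted as three samples and averaged; adrenals and thyroid taken intact and counted. Expressed as % dose/organ.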"}, "[2]": {"tested_on": "Liver", "assay": "Biodistribution in liver of mongrel dog assessed per organ at 1.29 x 10^-6 mol, iv measured after 24 hrs", "type": "ADME, organism-based, Canis lupus familiaris", "details": "in vivo", "outline": "as §1"}, "[3]": {"assay": "Biodistribution in kidney of mongrel dog assessed per organ at 1.29 x 10^-6 mol, iv measured after 2 hrs", "type": "ADME, organism-based, Canis lupus familiaris", "details": "in vivo", "outline": "as §1"}, "[4]": {"assay": "Biodistribution in kidney of mongrel dog assessed per organ at 1.29 x 10^-6 mol, iv measured after 24 hrs", "type": "ADME, organism-based, Canis lupus familiaris", "details": "in vivo", "outline": "as §1"}, "[5]": {"assay": "Biodistribution in adrenal medulla of mongrel dog assessed per organ at 1.29 x 10^-6 mol, iv measured after 2 hrs", "type": "ADME, organism-based, Canis lupus familiaris", "details": "in vivo", "outline": "as §1"}, "[6]": {"assay": "Biodistribution in adrenal medulla of mongrel dog assessed per organ at 1.29 x 10^-6 mol, iv measured after 24 hrs", "type": "ADME, organism-based, Canis lupus familiaris", "details": "in vivo", "outline": "as §1"}, "[7]": {"assay": "Biodistribution in adrenal cortex of mongrel dog assessed per organ at 1.29 x 10^-6 mol, iv measured after 2 hrs", "type": "ADME, organism-based, Canis lupus familiaris", "details": "in vivo", "outline": "as §1"}, "[8]": {"assay": "Biodistribution in adrenal cortex of mongrel dog assessed per organ at 1.29 x 10^-6 mol, iv measured after 24 hrs", "type": "ADME, organism-based, Canis lupus familiaris", "details": "in vivo", "outline": "as §1"}, "[9]": {"assay": "Biodistribution in thyroid gland of mongrel dog assessed per organ at 1.29 x 10^-6 mol, iv measured after 2 hrs", "type": "ADME, organism-based, Canis lupus familiaris", "details": "in vivo", "outline": "(§2)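 Radioiodine-labelled tracer given at 1.29 × 10^-6 mol/dog. One dog per time point, killed at 2 or 24 h. Thyroids and other small organs were taken intact and counted. Large organs were sampled three times and averaged. Result given as % dose/organ.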"}, "[10]": {"assay": "Biodistribution in thyroid gland of mongrel dog assessed per organ at 1.29 x 10^-6 mol, iv measured after 24 hrs", "type": "ADME, organism-based, Canis lupus familiaris", "details": "in vivo", "outline": "as §2"}, "[11]": {"tested_on": "Mus musculus", "assay": "Biodistribution in adrenal gland of mouse assessed per organ at 8 to 11 x 10^-8 mol, iv measured after 5 mins", "type": "ADME, organism-based", "details": "in vivo", "outline": "(§3)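 [131I]- or [123I]-6-iododopamine in water or saline, used within 30 min of preparation. Injected iv at 8-11 × 10^-8 mol/mouse. Mice killed by ether overdose at 5-240 min; 3-10 mice per time point. Tissue radioactivity expressed as % dose/organ ± SD.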"}, "[12]": {"tested_on": "Mus musculus", "assay": "Biodistribution in adrenal gland of mouse assessed per organ at 8 to 11 x 10^-8 mol, iv measured after 15 mins", "type": "ADME, organism-based", "details": "in vivo, 0.25 h", "outline": "as §3"}, "[13]": {"tested_on": "Mus musculus", "assay": "Biodistribution in adrenal gland of mouse assessed per organ at 8 to 11 x 10^-8 mol, iv measured after 30 mins", "type": "ADME, organism-based", "details": "in vivo, 0.5 h", "outline": "as §3"}, "[14]": {"tested_on": "Mus musculus", "assay": "Biodistribution in adrenal gland of mouse assessed per organ at 8 to 11 x 10^-8 mol, iv measured after 60 mins", "type": "ADME, organism-based", "details": "in vivo, 1 h", "outline": "as §3"}, "[15]": {"tested_on": "Mus musculus", "assay": "Biodistribution in adrenal gland of mouse assessed per organ at 8 to 11 x 10^-8 mol, iv measured after 120 mins", "type": "ADME, organism-based", "details": "in vivo, 2 h", "outline": "as §3"}, "[16]": {"tested_on": "Mus musculus", "assay": "Biodistribution in adrenal gland of mouse assessed per organ at 8 to 11 x 10^-8 mol, iv measured after 240 mins", "type": "ADME, organism-based", "details": "in vivo, 4 h", "outline": "as §3"}, "[17]": {"tested_on": "Kidney", "assay": "Biodistribution in kidney of mouse assessed per organ at 8 to 11 x 10^-8 mol, iv measured after 5 mins", "type": "ADME, organism-based", "details": "in vivo", "outline": "as §3"}, "[18]": {"tested_on": "Kidney", "assay": "Biodistribution in kidney of mouse assessed per organ at 8 to 11 x 10^-8 mol, iv measured after 15 mins", "type": "ADME, organism-based", "details": "in vivo, 0.25 h", "outline": "as §3"}, "[19]": {"tested_on": "Kidney", "assay": "Biodistribution in kidney of mouse assessed per organ at 8 to 11 x 10^-8 mol, iv measured after 30 mins", "type": "ADME, organism-based", "details": "in vivo, 0.5 h", "outline": "as §3"}, "[20]": {"tested_on": "Kidney", "assay": "Biodistribution in kidney of mouse assessed per organ at 8 to 11 x 10^-8 mol, iv measured after 60 mins", "type": "ADME, organism-based", "details": "in vivo, 1 h", "outline": "as §3"}, "[21]": {"tested_on": "Kidney", "assay": "Biodistribution in kidney of mouse assessed per organ at 8 to 11 x 10^-8 mol, iv measured after 120 mins", "type": "ADME, organism-based", "details": "in vivo, 2 h", "outline": "as §3"}, "[22]": {"tested_on": "Kidney", "assay": "Biodistribution in kidney of mouse assessed per organ at 8 to 11 x 10^-8 mol, iv measured after 240 mins", "type": "ADME, organism-based", "details": "in vivo, 4 h", "outline": "as §3"}, "[23]": {"tested_on": "Liver", "assay": "Biodistribution in liver of mouse assessed per organ at 8 to 11 x 10^-8 mol, iv measured after 5 mins", "type": "ADME, organism-based", "details": "in vivo", "outline": "as §3"}, "[24]": {"tested_on": "Liver", "assay": "Biodistribution in liver of mouse assessed per organ at 8 to 11 x 10^-8 mol, iv measured after 15 mins", "type": "ADME, organism-based", "details": "in vivo, 0.25 h", "outline": "as §3"}, "[25]": {"tested_on": "Liver", "assay": "Biodistribution in liver of mouse assessed per organ at 8 to 11 x 10^-8 mol, iv measured after 30 mins", "type": "ADME, organism-based", "details": "in vivo, 0.5 h", "outline": "as §3"}, "[26]": {"tested_on": "Liver", "assay": "Biodistribution in liver of mouse assessed per organ at 8 to 11 x 10^-8 mol, iv measured after 60 mins", "type": "ADME, organism-based", "details": "in vivo, 1 h", "outline": "as §3"}, "[27]": {"tested_on": "Liver", "assay": "Biodistribution in liver of mouse assessed per organ at 8 to 11 x 10^-8 mol, iv measured after 120 mins", "type": "ADME, organism-based", "details": "in vivo, 2 h", "outline": "as §3"}, "[28]": {"tested_on": "Liver", "assay": "Biodistribution in liver of mouse assessed per organ at 8 to 11 x 10^-8 mol, iv measured after 240 mins", "type": "ADME, organism-based", "details": "in vivo, 4 h", "outline": "as §3"}, "[29]": {"tested_on": "Mus musculus", "assay": "Biodistribution in thyroid gland of mouse assessed per organ at 8 to 11 x 10^-8 mol, iv measured after 5 mins", "type": "ADME, organism-based", "details": "in vivo", "outline": "(§4)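 Tracer labelled with either 123I or 131I, in water or saline, used within 30 min of preparation. Mice dosed iv at 8-11 × 10^-8 mol/mouse and killed by ether overdose. Organs counted as % dose/organ ± SD, n = 3-10 mice per time point.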"}, "[30]": {"tested_on": "Mus musculus", "assay": "Biodistribution in thyroid gland of mouse assessed per organ at 8 to 11 x 10^-8 mol, iv measured after 15 mins", "type": "ADME, organism-based", "details": "in vivo, 0.25 h", "outline": "as §4"}, "[31]": {"tested_on": "Mus musculus", "assay": "Biodistribution in thyroid gland of mouse assessed per organ at 8 to 11 x 10^-8 mol, iv measured after 30 mins", "type": "ADME, organism-based", "details": "in vivo, 0.5 h", "outline": "as §4"}, "[32]": {"tested_on": "Mus musculus", "assay": "Biodistribution in thyroid gland of mouse assessed per organ at 8 to 11 x 10^-8 mol, iv measured after 60 mins", "type": "ADME, organism-based", "details": "in vivo, 1 h", "outline": "as §4"}, "[33]": {"tested_on": "Mus musculus", "assay": "Biodistribution in thyroid gland of mouse assessed per organ at 8 to 11 x 10^-8 mol, iv measured after 120 mins", "type": "ADME, organism-based", "details": "in vivo, 2 h", "outline": "as §4"}, "[34]": {"tested_on": "Mus musculus", "assay": "Biodistribution in thyroid gland of mouse assessed per organ at 8 to 11 x 10^-8 mol, iv measured after 240 mins", "type": "ADME, organism-based", "details": "in vivo, 4 h", "outline": "as §4"}}}
{"smiles": "Br.NCCc1cc(O)c(O)cc1[123I]", "values": [{"measurement": "Drug uptake", "setting": "[1]", "value": 2.24, "unit": "%ID"}, {"measurement": "Drug uptake", "setting": "[2]", "value": 0.48, "unit": "%ID"}, {"measurement": "Drug uptake", "setting": "[3]", "value": 0.77, "unit": "%ID"}, {"measurement": "Drug uptake", "setting": "[4]", "value": 0.075, "unit": "%ID"}, {"measurement": "Drug uptake", "setting": "[5]", "value": 0.0062, "unit": "%ID"}, {"measurement": "Drug uptake", "setting": "[6]", "value": 0.0021, "unit": "%ID"}, {"measurement": "Drug uptake", "setting": "[7]", "value": 0.0092, "unit": "%ID"}, {"measurement": "Drug uptake", "setting": "[8]", "value": 0.0104, "unit": "%ID"}, {"measurement": "Drug uptake", "setting": "[9]", "value": 0.026, "unit": "%ID"}, {"measurement": "Drug uptake", "setting": "[10]", "value": 0.48, "unit": "%ID"}, {"measurement": "Drug uptake", "setting": "[11]", "value": 0.03, "unit": "%ID"}, {"measurement": "Drug uptake", "setting": "[12]", "value": 0.015, "unit": "%ID"}, {"measurement": "Drug uptake", "setting": "[13]", "value": 0.014, "unit": "%ID"}, {"measurement": "Drug uptake", "setting": "[14]", "value": 0.0087, "unit": "%ID"}, {"measurement": "Drug uptake", "setting": "[15]", "value": 0.02, "unit": "%ID"}, {"measurement": "Drug uptake", "setting": "[16]", "value": 0.012, "unit": "%ID"}, {"measurement": "Drug uptake", "setting": "[17]", "value": 8.03, "unit": "%ID"}, {"measurement": "Drug uptake", "setting": "[18]", "value": 3.44, "unit": "%ID"}, {"measurement": "Drug uptake", "setting": "[19]", "value": 1.69, "unit": "%ID"}, {"measurement": "Drug uptake", "setting": "[20]", "value": 1, "unit": "%ID"}, {"measurement": "Drug uptake", "setting": "[21]", "value": 0.78, "unit": "%ID"}, {"measurement": "Drug uptake", "setting": "[22]", "value": 0.79, "unit": "%ID"}, {"measurement": "Drug uptake", "setting": "[23]", "value": 7.1, "unit": "%ID"}, {"measurement": "Drug uptake", "setting": "[24]", "value": 3.64, "unit": "%ID"}, {"measurement": "Drug uptake", "setting": "[25]", "value": 2.4, "unit": "%ID"}, {"measurement": "Drug uptake", "setting": "[26]", "value": 1.04, "unit": "%ID"}, {"measurement": "Drug uptake", "setting": "[27]", "value": 0.84, "unit": "%ID"}, {"measurement": "Drug uptake", "setting": "[28]", "value": 0.94, "unit": "%ID"}, {"measurement": "Drug uptake", "setting": "[29]", "value": 0.094, "unit": "%ID"}, {"measurement": "Drug uptake", "setting": "[30]", "value": 0.067, "unit": "%ID"}, {"measurement": "Drug uptake", "setting": "[31]", "value": 0.084, "unit": "%ID"}, {"measurement": "Drug uptake", "setting": "[32]", "value": 0.066, "unit": "%ID"}, {"measurement": "Drug uptake", "setting": "[33]", "value": 0.176, "unit": "%ID"}, {"measurement": "Drug uptake", "setting": "[34]", "value": 0.158, "unit": "%ID"}]}
